Results from ChEMBL document CHEMBL3102726, “Synthesis of tricyclic fused coumarin sulfonates and their inhibitory effects on LPS-induced nitric oxide and PGE2 productions in RAW 264.7 macrophages” (Bioorg Med Chem Lett, 2014).
The source made the active and inactive calls. The rule behind the calls is not given here.

Legend:
RAW264.7 [1] = assay: Antiinflammatory activity against mouse RAW264.7 cells assessed as inhibition of LPS-induced NO production at 5 uM after 24 hrs by Griess assay; type: functional
Outline: (§1)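 Single-concentration NO assay: test compounds at 5 µM, reference L-NIL at 20 µM, in LPS-stimulated RAW 264.7 cells. Nitrite in the medium was measured by Griess reaction (A540). Values are means ± SD of three independent experiments.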

RAW264.7 [2] = assay: Cytotoxicity against mouse RAW264.7 cells after 24 hrs by MTT assay; type: cell-based; conditions: RAW264.7, 24 h
Outline: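 Cells were seeded at 10⁵/well and exposed to various concentrations of compound for 24 h. Viability was read by colorimetric MTT assay.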

RAW264.7 [3] = assay: Antiinflammatory activity against mouse RAW264.7 cells assessed as inhibition of LPS-induced PGE2 production at 5 uM administered 1 hr prior to LPS-challenge measured after 24 hrs by EIA; type: functional
Outline: (§2)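 Single-concentration PGE₂ assay in LPS-stimulated RAW 264.7 cells: test compounds at 5 µM, reference NS398 at 3 µM. PGE₂ in culture media was quantified by EIA. Values are means ± SD of three independent experiments.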

RAW264.7 [4] = assay: Antiinflammatory activity against mouse RAW264.7 cells assessed as inhibition of LPS-induced NO production after 24 hrs by Griess assay; type: functional, cell-based; conditions: RAW264.7, 24 h
Outline: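 Cells were plated at 4 × 10⁵/well in DMEM with 10% FBS at 37 °C, 5% CO₂. They were incubated 24 h with LPS (1 µg/mL) plus compound at 1.60–100 µM. Medium was mixed 1:1 with Griess reagent (sulfanilamide/naphthylethylenediamine in phosphoric acid) for 10 min at room temperature, then A540 was read against fresh medium blanks.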

RAW264.7 [5] = assay: Antiinflammatory activity against mouse RAW264.7 cells assessed as inhibition of LPS-induced PGE2 production administered 1 hr prior to LPS-challenge measured after 24 hrs by EIA; type: functional, cell-based
Outline: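 Cells were pretreated for 1 h with compound at 0.1, 1, 10, 100 or 1000 nM, then given LPS (10 ng/mL) for 24 h. PGE₂ in culture media was quantified by EIA kit. Values are means ± SD of three independent experiments; ANOVA with Dunnett's post hoc test.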

RAW264.7 [6] = assay: Ratio of NS398 IC50 to compound IC50 for mouse RAW264.7 cells; type: functional
RAW264.7 [7] = assay: Antiinflammatory activity against mouse RAW264.7 cells assessed as inhibition of LPS-induced NO production administered 1 hr prior to LPS-challenge measured after 24 hrs by Griess assay; type: functional, cell-based
Outline: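 RAW 264.7 cells were grown in DMEM with 10% FBS, penicillin and streptomycin at 37 °C under 5% CO2, then plated at 4 × 10^5 cells/well. Culture medium was mixed 1:1 with Griess reagent (equal volumes of 1% sulfanilamide in 5% phosphoric acid and 0.1% naphthylethylenediamine·HCl) for 10 min at room temperature, and nitrite was read at 540 nm against fresh-medium blanks.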

RAW264.7 [8] = assay: Antiinflammatory activity against mouse RAW264.7 cells assessed as inhibition of LPS-induced PGE2 production at 3 uM administered 1 hr prior to LPS-challenge measured after 24 hrs by EIA; type: functional, cell-based; outline: as §2
RAW264.7 [9] = assay: Antiinflammatory activity against mouse RAW264.7 cells assessed as inhibition of LPS-induced COX2 protein expression administered 1 hr prior to LPS-challenge measured after 24 hrs by SDS-PAGE analysis; type: functional, cell-based
Outline: (§3)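 RAW 264.7 macrophages were pretreated for 1 h with or without 0.01, 0.1, 0.5, 1, 5 or 10 µM compound, then stimulated with LPS (10 ng/mL) for 24 h. Cell lysates were run on SDS–PAGE and transferred to PVDF. Blots were probed with iNOS and COX-2 antibodies, with β-actin as internal control.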

[10] = molecular target: T1, Nitric oxide synthase, inducible (Mus musculus) (UniProt P29477); assay: Inhibition of LPS-induced iNOS activity in mouse RAW264.7 cells at 1 to 10 uM after 12 hrs
T1 sequence (whole entry): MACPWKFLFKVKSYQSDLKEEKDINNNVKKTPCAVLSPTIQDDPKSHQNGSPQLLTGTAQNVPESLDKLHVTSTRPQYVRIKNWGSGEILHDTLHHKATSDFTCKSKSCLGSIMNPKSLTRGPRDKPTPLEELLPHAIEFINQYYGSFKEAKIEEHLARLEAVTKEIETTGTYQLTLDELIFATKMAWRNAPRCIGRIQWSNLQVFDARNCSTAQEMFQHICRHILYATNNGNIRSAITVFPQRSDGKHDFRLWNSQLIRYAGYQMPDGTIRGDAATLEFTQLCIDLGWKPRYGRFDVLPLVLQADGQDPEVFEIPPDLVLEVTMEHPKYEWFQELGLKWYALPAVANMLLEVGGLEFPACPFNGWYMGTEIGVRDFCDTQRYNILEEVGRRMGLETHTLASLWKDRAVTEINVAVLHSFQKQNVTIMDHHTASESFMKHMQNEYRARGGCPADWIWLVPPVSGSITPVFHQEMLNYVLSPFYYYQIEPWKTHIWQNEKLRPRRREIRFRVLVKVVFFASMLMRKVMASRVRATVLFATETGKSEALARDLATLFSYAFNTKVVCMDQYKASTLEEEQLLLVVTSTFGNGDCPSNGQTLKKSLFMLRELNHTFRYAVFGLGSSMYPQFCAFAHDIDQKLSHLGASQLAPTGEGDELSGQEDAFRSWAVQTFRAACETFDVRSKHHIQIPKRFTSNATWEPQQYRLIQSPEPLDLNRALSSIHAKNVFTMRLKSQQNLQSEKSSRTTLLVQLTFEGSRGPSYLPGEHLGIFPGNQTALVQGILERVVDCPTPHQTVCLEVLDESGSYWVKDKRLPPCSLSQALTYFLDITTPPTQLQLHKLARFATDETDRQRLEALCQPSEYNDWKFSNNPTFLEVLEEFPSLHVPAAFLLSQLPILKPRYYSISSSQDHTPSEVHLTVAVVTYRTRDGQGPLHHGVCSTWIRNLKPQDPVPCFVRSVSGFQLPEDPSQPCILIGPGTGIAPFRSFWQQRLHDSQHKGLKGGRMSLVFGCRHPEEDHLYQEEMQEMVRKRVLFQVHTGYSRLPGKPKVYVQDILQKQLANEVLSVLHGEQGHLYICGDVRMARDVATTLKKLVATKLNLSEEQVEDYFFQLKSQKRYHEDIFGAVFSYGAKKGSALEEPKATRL

[11] = molecular target: T2, Prostaglandin G/H synthase 2 (Homo sapiens) (UniProt P35354); assay: Inhibition of LPS-induced recombinant COX2 (unknown origin) activity expressed in mouse RAW264.7 cells at 0.1 to 5 uM after 10 mins; type: cell-based
T2 sequence (whole entry): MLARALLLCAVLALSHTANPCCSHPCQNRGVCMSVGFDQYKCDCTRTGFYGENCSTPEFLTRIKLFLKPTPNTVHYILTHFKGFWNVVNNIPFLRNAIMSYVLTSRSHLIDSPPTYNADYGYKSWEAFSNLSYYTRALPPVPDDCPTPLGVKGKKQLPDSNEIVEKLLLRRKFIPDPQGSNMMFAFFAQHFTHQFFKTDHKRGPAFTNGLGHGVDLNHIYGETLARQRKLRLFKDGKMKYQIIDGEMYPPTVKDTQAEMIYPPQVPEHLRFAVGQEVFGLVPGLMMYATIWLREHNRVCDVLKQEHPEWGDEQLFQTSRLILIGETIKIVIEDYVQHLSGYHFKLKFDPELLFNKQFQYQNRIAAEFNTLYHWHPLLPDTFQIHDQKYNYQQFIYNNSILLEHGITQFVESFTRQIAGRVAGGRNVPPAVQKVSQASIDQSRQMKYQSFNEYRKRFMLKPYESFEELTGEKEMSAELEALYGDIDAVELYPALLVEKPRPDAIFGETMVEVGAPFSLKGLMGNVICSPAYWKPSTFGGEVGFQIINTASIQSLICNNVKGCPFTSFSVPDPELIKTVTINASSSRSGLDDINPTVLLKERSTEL

RAW264.7 [12] = assay: Ratio of L-NIL IC50 to compound IC50 for mouse RAW264.7 cells; type: functional
RAW264.7 [13] = assay: Antiinflammatory activity against mouse RAW264.7 cells assessed as inhibition of LPS-induced iNOS protein expression administered 1 hr prior to LPS-challenge measured after 24 hrs by SDS-PAGE analysis; type: functional, cell-based; outline: as §3
RAW264.7 [14] = assay: Antiinflammatory activity against mouse RAW264.7 cells assessed as inhibition of LPS-induced NO production at 20 uM after 24 hrs by Griess assay; type: functional; conditions: RAW264.7, 24 h; outline: as §1

## CS(=O)(=O)Oc1ccc2c3c(c(=O)oc2c1)CCCCC3
RAW264.7 [1]
  inhibition: Active
RAW264.7 [2]
  IC50: 90.8 µM
RAW264.7 [3]
  inhibition: Active

## O=c1oc2cc(OS(=O)(=O)C3CC3)ccc2c2c1CCCCC2
RAW264.7 [1]
  inhibition: Active
RAW264.7 [2]
  IC50: 20.3 µM
RAW264.7 [3]
  inhibition: Active

## O=c1oc2cc(OS(=O)(=O)c3ccc(C(F)(F)F)cc3)ccc2c2c1CCCCCC2
RAW264.7 [1]
  inhibition: Active
RAW264.7 [2]
  IC50: > 100 µM
RAW264.7 [4]
  IC50: 75.3 µM
RAW264.7 [5]
  IC50: 0.00604 µM

## CCS(=O)(=O)Oc1ccc2c3c(c(=O)oc2c1)CCCCC3
RAW264.7 [1]
  inhibition: Active
RAW264.7 [2]
  IC50: 23.4 µM
RAW264.7 [3]
  inhibition: Active

## CCCS(=O)(=O)Oc1ccc2c3c(c(=O)oc2c1)CCCCCC3
RAW264.7 [1]
  inhibition: Active
RAW264.7 [6]
  Ratio IC50: 1.74
RAW264.7 [2]
  IC50: 9.2 µM
RAW264.7 [4]
  IC50: 10 µM
RAW264.7 [3]
  inhibition: Active
RAW264.7 [5]
  IC50: 0.00402 µM

## O=c1oc2cc(OS(=O)(=O)c3ccccc3)ccc2c2c1CCCCC2
RAW264.7 [1]
  inhibition: Active
RAW264.7 [2]
  IC50: > 100 µM
RAW264.7 [3]
  inhibition: Active

## NS(=O)(=O)Oc1ccc2c3c(c(=O)oc2c1)CCCCC3 [IROSUSTAT]
RAW264.7 [7]
  IC50: 85.8 µM
  inhibition: Dose-dependent effect
RAW264.7 [5]
  IC50: 0.081 µM
  inhibition: Dose-dependent effect

## O=c1oc2cc(OS(=O)(=O)C3CC3)ccc2c2c1CCCCCC2
RAW264.7 [1]
  inhibition: Active
RAW264.7 [2]
  IC50: 10.5 µM
RAW264.7 [3]
  inhibition: Active

## CS(=O)(=O)Nc1ccc([N+](=O)[O-])cc1OC1CCCCC1 [NS-398]
RAW264.7 [8]
  inhibition: Active
RAW264.7 [5]
  IC50: 0.00701 µM

## CCCS(=O)(=O)Oc1ccc2c3c(c(=O)oc2c1)CCCCC3
RAW264.7 [1]
  inhibition: Active
RAW264.7 [2]
  IC50: 23.9 µM
RAW264.7 [3]
  inhibition: Active

## CS(=O)(=O)Oc1ccc2c3c(c(=O)oc2c1)CCCCCC3
RAW264.7 [1]
  inhibition: Active
RAW264.7 [2]
  IC50: 24.5 µM
RAW264.7 [3]
  inhibition: Active

## CCS(=O)(=O)Oc1ccc2c3c(c(=O)oc2c1)CCCCCC3
RAW264.7 [1]
  inhibition: Active
RAW264.7 [2]
  IC50: 21.5 µM
RAW264.7 [3]
  inhibition: Active

## Cc1ccc(S(=O)(=O)Oc2ccc3c4c(c(=O)oc3c2)CCCCCC4)cc1
RAW264.7 [1]
  inhibition: Active
RAW264.7 [2]
  IC50: > 100 µM
RAW264.7 [4]
  IC50: 40.7 µM
RAW264.7 [3]
  inhibition: Active
RAW264.7 [5]
  IC50: 0.00675 µM

## O=c1oc2cc(OS(=O)(=O)c3ccccc3)ccc2c2c1CCCCCC2
RAW264.7 [1]
  inhibition: Active
RAW264.7 [2]
  IC50: > 100 µM

## Cc1ccc(S(=O)(=O)Oc2ccc3c4c(c(=O)oc3c2)CCCCC4)cc1
RAW264.7 [1]
  inhibition: Active
RAW264.7 [2]
  IC50: > 100 µM
RAW264.7 [3]
  inhibition: Active

## O=c1oc2cc(OS(=O)(=O)c3ccc(C(F)(F)F)cc3)ccc2c2c1CCCCC2
RAW264.7 [9]
  inhibition: Dose-dependent effect
RAW264.7 [1]; RAW264.7, 24 h
  inhibition at 5 µM: 65.8%
[10]
  inhibition: inactive
[11]
  inhibition: Active
RAW264.7 [12]
  Ratio IC50: 5.24
RAW264.7 [2]
  IC50: > 100 µM
RAW264.7 [4]
  IC50: 3.84 µM
RAW264.7 [13]
  inhibition: Active
RAW264.7 [3]
  inhibition (INH): 91.48%
RAW264.7 [5]
  IC50: 0.00645 µM

## CC(=N)NCCCC[C@H](N)C(=O)O [L-NIL]
RAW264.7 [14]
  inhibition at 20 µM: 50%
RAW264.7 [4]
  IC50: 20.1 µM
